Test results published in ChEMBL document CHEMBL3779898, “3,3'-OH curcumin causes apoptosis in HepG2 cells through ROS-mediated pathway” (Eur J Med Chem, 2016).
The source made the active and inactive calls. No cut-off for these calls is given here.

Assays:
HepG2 [1] = assay: Cytotoxicity against human HepG2 cells assessed as reduction in cell viability after 48 hrs by MTT assay; format: functional, cell-based; details: HepG2, 48 h
Outline: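 HepG2 seeded at 3×10^3/well, grown 24 h, then exposed to compounds for 48 h. MTT (0.5 mg/mL) added for 4 h, formazan dissolved in DMSO, absorbance read at 570 nm. IC50 = concentration giving 50% loss of viability; mean ± SD of three determinations.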

Serum = assay: Stability in RPMI-1640 medium containing 10% fetal calf serum at 25 uM incubated for 20 to 120 mins at 25 degC; format: ADME, Bos taurus; details: cattle
HepG2 [2] = assay: Potency index, ratio of curcumin IC50 to compound IC50 for human HepG2 cells; format: functional
Outline: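 Derived from MTT IC50 values in HepG2 after 48 h treatment, means of three determinations.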

HepG2 [3] = assay: Induction of apoptosis in human HepG2 cells assessed as early apoptotic cells at 12.5 uM after 24 hrs by Annexin V-FITC/propidium iodide staining based flow cytometry (reference value: 2.8%); format: functional
Outline: (§1)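 HepG2 plated at 5×10^5/well, grown 24 h, then treated 24 h; where indicated, 1 h pretreatment with 5 mM GSH or NAC. Cells stained with Annexin V-FITC/PI; 10,000 cells per sample analysed by flow cytometry into early apoptotic, late apoptotic and necrotic quadrants; triplicate.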

HepG2 [4] = assay: Induction of apoptosis in human HepG2 cells assessed as early apoptotic cells at 25 uM after 24 hrs by Annexin V-FITC/propidium iodide staining based flow cytometry (reference value: 2.8%); format: functional; outline: as §1
HepG2 [5] = assay: Induction of apoptosis in human HepG2 cells assessed as early apoptotic cells at 37.5 uM after 24 hrs by Annexin V-FITC/propidium iodide staining based flow cytometry (reference value: 2.8%); format: functional; outline: as §1
HepG2 [6] = assay: Induction of apoptosis in human HepG2 cells assessed as early apoptotic cells at 50 uM after 24 hrs by Annexin V-FITC/propidium iodide staining based flow cytometry (reference value: 2.8%); format: functional; outline: as §1
HepG2 [7] = assay: Induction of apoptosis in human HepG2 cells assessed as early apoptotic cells at 50 uM after 24 hrs pretreated with 5 mM glutathione for 1 hr by Annexin V-FITC/propidium iodide staining based flow cytometry (reference value: 2.8%); format: functional; outline: as §1
HepG2 [8] = assay: Induction of apoptosis in human HepG2 cells assessed as early apoptotic cells at 50 uM after 24 hrs pretreated with 5 mM N-acetylcysteine for 1 hr by Annexin V-FITC/propidium iodide staining based flow cytometry (reference value: 2.8%); format: functional; outline: as §1
HepG2 [9] = assay: Induction of apoptosis in human HepG2 cells assessed as late apoptotic cells at 12.5 uM after 24 hrs by Annexin V-FITC/propidium iodide staining based flow cytometry (reference value: 5.4%); format: functional; outline: as §1
HepG2 [10] = assay: Induction of apoptosis in human HepG2 cells assessed as late apoptotic cells at 25 uM after 24 hrs by Annexin V-FITC/propidium iodide staining based flow cytometry (reference value: 5.4%); format: functional; outline: as §1
HepG2 [11] = assay: Induction of apoptosis in human HepG2 cells assessed as late apoptotic cells at 37.5 uM after 24 hrs by Annexin V-FITC/propidium iodide staining based flow cytometry (reference value: 5.4%); format: functional; outline: as §1
HepG2 [12] = assay: Induction of apoptosis in human HepG2 cells assessed as late apoptotic cells at 50 uM after 24 hrs by Annexin V-FITC/propidium iodide staining based flow cytometry (reference value: 5.4%); format: functional; outline: as §1
HepG2 [13] = assay: Induction of apoptosis in human HepG2 cells assessed as late apoptotic cells at 50 uM after 24 hrs pretreated with 5 mM glutathione for 1 hr by Annexin V-FITC/propidium iodide staining based flow cytometry (reference value: 5.4%); format: functional; outline: as §1
HepG2 [14] = assay: Induction of apoptosis in human HepG2 cells assessed as late apoptotic cells at 50 uM after 24 hrs pretreated with 5 mM N-acetylcysteine for 1 hr by Annexin V-FITC/propidium iodide staining based flow cytometry (reference value: 5.4%); format: functional; outline: as §1
HepG2 [15] = assay: Induction of apoptosis in human HepG2 cells assessed as necrotic cells at 12.5 uM after 24 hrs by Annexin V-FITC/propidium iodide staining based flow cytometry (reference value: 1.6%); format: functional; outline: as §1
HepG2 [16] = assay: Induction of apoptosis in human HepG2 cells assessed as necrotic cells at 25 uM after 24 hrs by Annexin V-FITC/propidium iodide staining based flow cytometry (reference value: 1.6%); format: functional; outline: as §1
HepG2 [17] = assay: Induction of apoptosis in human HepG2 cells assessed as necrotic cells at 37.5 uM after 24 hrs by Annexin V-FITC/propidium iodide staining based flow cytometry (reference value: 1.6%); format: functional; outline: as §1
HepG2 [18] = assay: Induction of apoptosis in human HepG2 cells assessed as necrotic cells at 50 uM after 24 hrs by Annexin V-FITC/propidium iodide staining based flow cytometry (reference value: 1.6%); format: functional; outline: as §1
HepG2 [19] = assay: Induction of apoptosis in human HepG2 cells assessed as necrotic cells at 50 uM after 24 hrs pretreated with 5 mM glutathione for 1 hr by Annexin V-FITC/propidium iodide staining based flow cytometry (reference value: 1.6%); format: functional; outline: as §1
HepG2 [20] = assay: Induction of apoptosis in human HepG2 cells assessed as necrotic cells at 50 uM after 24 hrs pretreated with 5 mM N-acetylcysteine for 1 hr by Annexin V-FITC/propidium iodide staining based flow cytometry (reference value: 1.6%); format: functional; outline: as §1
HepG2 [21] = assay: Induction of apoptosis in human HepG2 cells after 24 hrs by Annexin V-FITC/propidium iodide staining based flow cytometry; format: functional, cell-based; outline: as §1
HepG2 [22] = assay: Induction of intracellular ROS production in human HepG2 cells at 50 uM after 6 hrs by DCFH-DA staining based flow cytometry relative to control; format: functional
Outline: (§2)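 Cells treated with 50 μM compound for 6 h, with or without 1 h catalase pretreatment; stained with 3 μM DCFH-DA for 30 min at 37 °C in the dark, washed, DCF fluorescence read by flow cytometry (488/530 nm); triplicate.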

HepG2 [23] = assay: Induction of intracellular ROS production in human HepG2 cells at 50 uM after 6 hrs by DCFH-DA staining based flow cytometry in presence of catalase; format: functional, cell-based; outline: as §2
HepG2 [24] = assay: Induction of superoxide radical generation production in human HepG2 cells at 50 uM incubated for 6 hrs by DHE staining based flow cytometry; format: functional, cell-based
Outline: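 Cells incubated 6 h with 50 μM compound, stained with 3 μM DHE for 30 min at 37 °C in the dark, and analysed by flow cytometry; triplicate.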

HepG2 [25] = assay: Cellular uptake in human HepG2 cells at 50 uM after 1 hr; format: ADME, cell-based; details: hepg2, 1 h
Outline: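 HepG2 cells exposed to 50 μM for varying incubation periods; cells lysed, lysate extracted with methanol, and uptake estimated by absorbance of the extract.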

HepG2 [26] = assay: Induction of intracellular ROS production in human HepG2 cells assessed as decrease in GSH/GSSG ratio incubated for 6 hrs by glutathione reductase-DTNB recycling assay; format: functional, cell-based
Outline: (§3)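 HepG2 (5×10^5/well) grown 24 h, treated 6 h, then lysed in ice-cold 10 mM HCl by three freeze–thaw cycles; part of lysate used for protein. Proteins precipitated with 6.5% 5-sulfosalicylic acid; supernatant assayed for total GSH and GSSG by glutathione reductase–DTNB recycling; triplicate.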

HepG2 [27] = assay: Induction of intracellular ROS production in human HepG2 cells assessed as decrease in GSH/GSSG ratio at 50 uM incubated for 6 hrs by glutathione reductase-DTNB recycling assay relative to control; format: functional; outline: as §3
HepG2 [28] = assay: Induction of lipid peroxidation in human HepG2 cells assessed as increase in malondialdehyde formation after 18 hrs; format: functional, cell-based
Outline: (§4)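 HepG2 (5×10^5/well) grown 24 h, treated 18 h at 6.25, 25, 37.5 or 50 μM, lysed in ice-cold water by freeze–thaw. Lysate heated 1 h at 95 °C with 0.4% thiobarbituric acid, 0.5% SDS, 9.4% acetic acid (pH 3.5), centrifuged, A532 read. MDA quantified against a tetramethoxypropane standard curve, expressed as pmol/mg protein; triplicate.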

HepG2 [29] = assay: Induction of lipid peroxidation in human HepG2 cells assessed as increase in malondialdehyde formation at 50 uM after 18 hrs relative to control; format: functional; outline: as §4
HepG2 [30] = assay: Cytotoxicity against human HepG2 cells assessed as reduction in cell viability at 50 uM after 48 hrs by MTT assay in presence of 5mM glutathione; format: functional, cell-based
Outline: (§5)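 HepG2 cells pretreated 1 h with 5 mM NAC or 5 mM GSH, then exposed to 50 μM test compound; viability measured by MTT (0.5 mg/mL, 4 h, DMSO solubilisation, 570 nm).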

HepG2 [31] = assay: Cytotoxicity against human HepG2 cells assessed as reduction in cell viability at 50 uM after 48 hrs by MTT assay in presence of 5mM N-acetylcysteine; format: functional, cell-based; outline: as §5
HepG2 [32] = assay: Induction of intracellular ROS production in human HepG2 cells at 50 uM after 3 to 6 hrs by DCFH-DA staining based flow cytometry in presence of 5mM glutathione; format: functional, cell-based
Outline: (§6)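 HepG2 pretreated 1 h with 5 mM GSH or 5 mM NAC, then exposed to 50 μM compound for the indicated time; loaded with 3 μM DCFH-DA for 30 min at 37 °C in the dark, washed with PBS, DCF fluorescence read by flow cytometry (ex 488, em 530 nm).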

HepG2 [33] = assay: Induction of intracellular ROS production in human HepG2 cells at 50 uM after 3 to 6 hrs by DCFH-DA staining based flow cytometry in presence of 5mM N-acetylcysteine; format: functional, cell-based; outline: as §6
HepG2 [34] = assay: Induction of mitochondrial membrane potential loss in human HepG2 cells at 50 uM after 18 hrs by rhodamine 123 staining based flow cytometry in presence of 5mM glutathione; format: functional, cell-based
Outline: (§7)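 HepG2 pretreated 1 h with 5 mM GSH or 5 mM NAC, then exposed to 50 μM compound for the indicated time; Rhodamine 123 fluorescence measured by flow cytometry; triplicate.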

HepG2 [35] = assay: Induction of mitochondrial membrane potential loss in human HepG2 cells at 50 uM after 18 hrs by rhodamine 123 staining based flow cytometry in presence of 5mM N-acetylcysteine; format: functional, cell-based; outline: as §7

O=C(/C=C/c1ccccc1)CC(=O)/C=C/c1ccccc1
IC50 (HepG2 [1]): > 200 µM

O=C(/C=C/c1ccccc1C(F)(F)F)CC(=O)/C=C/c1ccccc1C(F)(F)F
IC50 (HepG2 [1]): > 200 µM

O=C(/C=C/c1cccc(C(F)(F)F)c1)CC(=O)/C=C/c1cccc(C(F)(F)F)c1
IC50 (HepG2 [1]): > 200 µM

COc1ccccc1/C=C/C(=O)CC(=O)/C=C/c1ccccc1OC
IC50 (HepG2 [1]): 125 µM

COc1cccc(/C=C/C(=O)CC(=O)/C=C/c2cccc(OC)c2)c1
IC50 (HepG2 [1]): 83.4 µM

O=C(/C=C/c1cccc(O)c1)CC(=O)/C=C/c1cccc(O)c1
IC50 (HepG2 [1]): 15.1 µM | Stability (Serum): Stable | Ratio IC50 (HepG2 [2]): 3.5 | Activity (HepG2 [3]): 2.8% | Activity (HepG2 [4]): 7% | Activity (HepG2 [5]): 19.1% | Activity (HepG2 [6]): 1.4% | Activity (HepG2 [7]): 3% | Activity (HepG2 [8]): 2.8% | Activity (HepG2 [9]): 5.7% | Activity (HepG2 [10]): 12.4% | Activity (HepG2 [11]): 28.5% | Activity (HepG2 [12]): 80.2% | Activity (HepG2 [13]): 6.3% | Activity (HepG2 [14]): 6.8% | Activity (HepG2 [15]): 2.8% | Activity (HepG2 [16]): 7% | Activity (HepG2 [17]): 45% | Activity (HepG2 [18]): 7.6% | Activity (HepG2 [19]): 2% | Activity (HepG2 [20]): 2.2% | Activity (HepG2 [21]): Dose-dependent effect | fold change (FC) (HepG2 [22]): 5 | Activity (HepG2 [23]): inactive | Activity (HepG2 [24]): inactive | Drug uptake (HepG2 [25]): Active | Activity (HepG2 [26]): Dose-dependent effect | fold change (FC) (HepG2 [27]): 2 | Activity (HepG2 [28]): Dose-dependent effect | fold change (FC) (HepG2 [29]): 1 | Activity (HepG2 [30]): inactive | Activity (HepG2 [31]): inactive | Activity (HepG2 [32]): inactive | Activity (HepG2 [33]): inactive | Activity (HepG2 [34]): inactive | Activity (HepG2 [35]): inactive
